According to ChEMBL document CHEMBL1157387, “Antitussive stemoninine alkaloids from the roots of Stemona tuberosa” (2008):

Tests used:
Assay type in all cases: functional
Cavia porcellus [1] = assay: Antitussive activity in guinea pig assessed as inhibition of citric acid-induced coughing at 0.25 umol, intracerebroventricularly administered as single dose after 3 mins relative to control
How it was run: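 Unrestrained conscious Dunkin-Hartley guinea pigs with a 22-gauge guide cannula in the lateral ventricle, placed stereotaxically under anaesthesia, recovered 4 days. Single icv dose in 10 µL of Tween 80/saline (5:95). 3 min later, 8-min 0.5 M citric acid aerosol (0.5 mL/min) in an airtight chamber. Cough sounds recorded and episodes counted. % inhibition vs vehicle group; one-way ANOVA with Bonferroni tests.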

Cavia porcellus [2] = assay: Antitussive activity in guinea pig assessed as inhibition of citric acid-induced coughing at 0.26 mmol/kg, ip administered as single dose after 30 mins; details: 0.5 h
How it was run: (§1)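 Unrestrained conscious Dunkin-Hartley guinea pigs, randomised, given a single ip dose in DMSO. 30 min later, 8-min 0.5 M citric acid aerosol (0.5 mL/min) in an airtight chamber. Cough sounds recorded and episodes counted. % inhibition vs vehicle group (n = 4-8); one-way ANOVA with Bonferroni tests.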

Cavia porcellus [3] = assay: Antitussive activity in guinea pig assessed as inhibition of citric acid-induced coughing at 0.26 mmol/kg, po administered as single dose after 30 mins; design: scale not given: the % may be the effect or the level left
How it was run: (§2)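 Unrestrained conscious Dunkin-Hartley guinea pigs, randomised, given a single oral dose of 100 mg/kg in Tween 80/saline (5:95). 30 min later, 8-min 0.5 M citric acid aerosol (0.5 mL/min) in an airtight chamber. Cough episodes counted from recorded sounds. % inhibition vs vehicle group (n = 4-8); ANOVA with Bonferroni tests.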

Cavia porcellus [4] = assay: Antitussive activity in guinea pig assessed as inhibition of citric acid-induced coughing at 0.33 mmol/kg, po administered as single dose after 30 mins; design: scale not given: the % may be the effect or the level left; how it was run: as §2
Cavia porcellus [5] = assay: Antitussive activity in guinea pig assessed as inhibition of citric acid-induced coughing at 0.33 mmol/kg, ip administered as single dose after 30 mins; details: 0.5 h; how it was run: as §1

CC[C@H]1[C@H]2[C@@H](CCCN3C([C@@H]4C[C@H](C)C(=O)O4)=CC(=O)[C@@]23OC)O[C@]12C=C(C)C(=O)O2
inhibition (INH) (Cavia porcellus [1]): 10%

CC[C@H]1[C@H]2[C@@H](CCCN3C([C@@H]4C[C@H](C)C(=O)O4)=CC(=O)[C@@]23O)O[C@]12C=C(C)C(=O)O2 [STEMOENONINE]
inhibition (INH) (Cavia porcellus [1]): 10%

CC[C@H]1[C@H]2[C@@H](CCCN3[C@H]2CC[C@H]3[C@@H]2C[C@H](C)C(=O)O2)O[C@]12C=C(C)C(=O)O2 [STEMONININE]
inhibition in vivo at 260 µmol/kg (Cavia porcellus [2]): 90%
inhibition (INH) (Cavia porcellus [1]): 10%
Activity (Cavia porcellus [3]): 70%

CC[C@H]1[C@H]2[C@@H](CCCN3C(=O)CC[C@@H]23)O[C@]12C=C(C)C(=O)O2 [STEMONINOAMIDE]
Activity (Cavia porcellus [4]): 70%
inhibition in vivo at 330 µmol/kg (Cavia porcellus [5]): 90%
inhibition (INH) (Cavia porcellus [1]): 10%
